Published values collected from several papers.
Cell line: MOLM-13
Effect on: cell growth or viability

| SMILES | test | setting | quantity | result |
| --- | --- | --- | --- | --- |
| Nc1cccc(-c2ccc3ncc(OCC4CCNCC4)nc3c2)c1 | XTT | 7 days | EC50 | 28300 nM |
| O=C(Nc1ccccc1/N=c1\cc(-c2ccc3c(c2)OCCO3)oc2cc(F)ccc12)N1CCOCC1 | CCK-8 | 1 µM | inhibition | 2.91% |
| CONC(=O)c1cccc2c1cc(C)n2-c1nc2c(c(NCc3ccccc3)n1)CCCN2 |  | 72 h | IC50 | 1400 nM |
| COc1ccc2/c(=N/c3ccccc3NC(=O)[C@@H](N)C(C)(C)C)cc(-c3ccc4c(c3)OCCO4)oc2c1 | CCK-8 | 1 µM | inhibition | 2.86% |
| c1cc(-c2cc3ncc(OCC4CCNCC4)nc3cc2-c2cccc(N3CCCCC3)c2)cc(N2CCCCC2)c1 | XTT | 7 days | EC50 | 1400 nM |
| Cc1n[nH]c2ccc3nc(-c4ccc(C(=O)NCCN(C)C)cc4F)c4c(c3c12)CCCCC4 |  | 72 h | GI50 | 150 nM |
| c1cc(N2CCC(N3CCOCC3)CC2)ccc1Nc1ccc2ncc(OCC3CCNCC3)nc2c1 | XTT | 7 days | EC50 | > 30000 nM |
| CN(C)CCNC(=O)c1ccc(-c2nc3ccc4[nH]ncc4c3c3c2CCCCC3)cc1 |  | 72 h | GI50 | 84 nM |
| c1ccc(COc2ccc(Nc3ccc4ncc(OCC5CCNCC5)nc4c3)cc2)cc1 | XTT | 7 days | EC50 | 840 nM |
| NCC(=O)Nc1ccccc1/N=c1\cc(-c2ccc3c(c2)OCO3)oc2ccccc12 | CCK-8 | 1 µM | inhibition | 1.52% |
| CN(C)CCNC(=O)c1ccc(-c2nc3ccc4[nH]ncc4c3c3c2CCCCC3)c(F)c1 |  | 72 h | GI50 | 51 nM |
| C[C@H](N)C(=O)Nc1ccccc1/N=c1\cc(-c2ccc3c(c2)OCCO3)oc2c(N)cccc12 | CCK-8 | 1 µM | inhibition | 3.7% |
| CN(C)CCNC(=O)c1ccc(-c2nc3ccc4[nH]ncc4c3c3c2CCCC3)cc1 |  | 72 h | GI50 | 100 nM |
| CS(=O)(=O)NCCC(=O)Nc1ccccc1/N=c1\cc(-c2ccc3nc(N)oc3c2)oc2ccccc12 | CCK-8 | 1 µM | inhibition | 8.5% |
| Cc1n[nH]c2ccc3nc(-c4ccc(C(=O)NCCN(C)C)cc4)c4c(c3c12)CCCC4 |  | 72 h | GI50 | 54 nM |
